Assay results from ChEMBL document CHEMBL2203081 (Bioorg Med Chem Lett, 2012).
The source made the active and inactive calls. The rule behind the calls is not given here.

Key:
Brain = assay: Volume of distribution at steady state in Swiss albino mouse […] at 1 mg/kg, iv; assay type: ADME, organism-based; parameters: dose 1 mg/kg, route intravenous; conditions: in vivo
[1] = molecular target: Angiopoietin-1 receptor (Homo sapiens) (UniProt Q02763); assay: Inhibition of TIE2 assessed as residual activity at 1 uM
[2] = system: Leucine-rich repeat serine/threonine-protein kinase 2 (Homo sapiens), Q5S007 [A2016T]; conditions: HEK293, 1 to 3 uM
[3] = molecular target: T1, Mitogen-activated protein kinase kinase kinase 7 (Homo sapiens) (UniProt O43318); assay: Inhibition of TAK1 assessed as residual activity at 10 uM
T1 sequence (whole entry): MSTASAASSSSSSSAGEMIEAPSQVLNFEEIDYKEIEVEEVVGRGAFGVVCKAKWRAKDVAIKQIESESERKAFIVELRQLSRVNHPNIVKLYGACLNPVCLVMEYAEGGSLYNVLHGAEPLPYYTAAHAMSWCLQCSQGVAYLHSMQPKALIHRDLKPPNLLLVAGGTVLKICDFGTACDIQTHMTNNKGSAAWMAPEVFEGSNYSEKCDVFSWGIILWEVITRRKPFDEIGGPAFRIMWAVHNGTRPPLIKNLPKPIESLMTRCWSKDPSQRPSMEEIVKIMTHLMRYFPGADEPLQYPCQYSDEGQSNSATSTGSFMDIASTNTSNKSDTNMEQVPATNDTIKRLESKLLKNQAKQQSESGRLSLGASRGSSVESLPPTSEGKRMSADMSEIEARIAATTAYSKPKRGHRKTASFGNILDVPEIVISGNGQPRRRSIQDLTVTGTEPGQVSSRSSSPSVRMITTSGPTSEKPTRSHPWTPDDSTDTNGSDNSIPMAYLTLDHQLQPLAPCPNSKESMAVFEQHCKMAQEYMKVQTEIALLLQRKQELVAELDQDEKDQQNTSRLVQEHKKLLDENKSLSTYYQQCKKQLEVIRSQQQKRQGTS

[4] = molecular target: Receptor tyrosine-protein kinase erbB-2 (Homo sapiens) (UniProt P04626); assay: Inhibition of ERBB2 assessed as residual activity at 10 uM relative to control
In short: (§1)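 Competition kinase-binding assay (KINOMEscan) across a non-redundant panel of 329 kinases beyond the radiometric panel; residual binding expressed relative to control.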

[5] = molecular target: Phosphorylase b kinase gamma catalytic chain, skeletal muscle/heart isoform (Homo sapiens) (UniProt Q16816); assay: Inhibition of PHKG1 assessed as residual activity at 10 uM relative to control
[6] = molecular target: Inhibitor of nuclear factor kappa-B kinase subunit epsilon (Homo sapiens) (UniProt Q14164); assay: Inhibition of IKKe assessed as residual activity at 1 uM
[7] = molecular target: Mitogen-activated protein kinase 4 (Homo sapiens) (UniProt P31152); assay: Inhibition of ERK4 assessed as residual activity at 10 uM relative to control
[8] = molecular target: Serine/threonine-protein kinase PAK 2 (Homo sapiens) (UniProt Q13177); assay: Inhibition of PAK2 assessed as residual activity at 1 uM
[9] = molecular target: AP2-associated protein kinase 1 (Homo sapiens) (UniProt Q2M2I8); assay: Inhibition of AAK1 assessed as residual activity at 10 uM relative to control
[10] = molecular target: Serine/threonine-protein kinase NLK (Homo sapiens) (UniProt Q9UBE8); assay: Inhibition of NLK assessed as residual activity at 10 uM relative to control
[11] = molecular target: Cyclin-dependent kinase 2 (Homo sapiens) (UniProt P24941); assay: Inhibition of CDK2 assessed as residual activity at 10 uM relative to control
[12] = molecular target: Platelet-derived growth factor receptor beta (Homo sapiens) (UniProt P09619); assay: Inhibition of PDGFRB assessed as residual activity at 10 uM relative to control
[13] = molecular target: Mitogen-activated protein kinase 14 (Homo sapiens) (UniProt Q16539); assay: Inhibition of p38a MAPK assessed as residual activity at 10 uM
[14] = molecular target: Serine/threonine-protein kinase WNK1 (Homo sapiens) (UniProt Q9H4A3); assay: Inhibition of WNK1 assessed as residual activity at 10 uM relative to control
[15] = molecular target: Cyclin-dependent kinase 2/cyclin A (Homo sapiens) (UniProt P24941+P20248+P78396); assay: Inhibition of CDK2-Cyclin A assessed as residual activity at 10 uM; assay type: protein-complex assay
[16] = molecular target: Leucine-rich repeat serine/threonine-protein kinase 2 (Mus musculus) (UniProt Q5S006); assay: Inhibition of LRRK2 in Swiss mouse 3T3 cells assessed as inhibition of Ser910 autophosphorylation after 90 mins by immunoblot method; assay type: cell-based; conditions: NIH3T3
[17] = molecular target: Insulin receptor-related protein (Homo sapiens) (UniProt P14616); assay: Inhibition of INSRR assessed as residual activity at 10 uM relative to control
[18] = molecular target: Leucine-rich repeat serine/threonine-protein kinase 2 (Mus musculus) (UniProt Q5S006); assay: Inhibition of LRRK2 in Swiss mouse 3T3 cells assessed as inhibition of Ser935 autophosphorylation after 90 mins by immunoblot method; assay type: cell-based; conditions: NIH3T3
[19] = molecular target: Ephrin type-A receptor 3 (Homo sapiens) (UniProt P29320); assay: Inhibition of EPHA3 assessed as residual activity at 10 uM relative to control; in short: as §1
[20] = molecular target: Receptor-interacting serine/threonine-protein kinase 2 (Homo sapiens) (UniProt O43353); assay: Inhibition of RIPK2 assessed as residual activity at 10 uM
[21] = molecular target: Protein-tyrosine kinase 6 (Homo sapiens) (UniProt Q13882); assay: Inhibition of BRK assessed as residual activity at 10 uM
In short: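 Radioactivity-based enzymatic assay against a panel of 131 kinases (Dundee profiling). Activity remaining was measured with compound present at the stated concentration.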

[22] = molecular target: Cyclin-dependent kinase 11A (Homo sapiens) (UniProt Q9UQ88); assay: Inhibition of CDC2L2 assessed as residual activity at 10 uM relative to control
[23] = molecular target: Serine/threonine-protein kinase SIK2 (Homo sapiens) (UniProt Q9H0K1); assay: Inhibition of SIK2 assessed as residual activity at 10 uM
[24] = molecular target: Serine/threonine-protein kinase 36 (Homo sapiens) (UniProt Q9NRP7); assay: Inhibition of STK36 assessed as residual activity at 10 uM relative to control
[25] = molecular target: Mitogen-activated protein kinase kinase kinase 4 (Homo sapiens) (UniProt Q9Y6R4); assay: Inhibition of MAP3K4 assessed as residual activity at 10 uM relative to control
[26] = molecular target: MAP kinase-activated protein kinase 2 (Homo sapiens) (UniProt P49137); assay: Inhibition of MAPKAPK2 assessed as residual activity at 10 uM relative to control
[27] = molecular target: Receptor-interacting serine/threonine-protein kinase 2 (Homo sapiens) (UniProt O43353); assay: Inhibition of RIPK2 assessed as residual activity at 10 uM relative to control
[28] = molecular target: Serine/threonine-protein kinase pim-1 (Homo sapiens) (UniProt P11309); assay: Inhibition of PIM1 assessed as residual activity at 10 uM
[29] = molecular target: Macrophage-stimulating protein receptor (Homo sapiens) (UniProt Q04912); assay: Inhibition of MST1R assessed as residual activity at 10 uM relative to control
[30] = molecular target: Serine/threonine-protein kinase SIK1 (Homo sapiens) (UniProt P57059); assay: Inhibition of SIK assessed as residual activity at 10 uM relative to control

Chain of Leucine-rich repeat serine/threonine-protein kinase 2 (Mus musculus) (Q5S006 whole entry): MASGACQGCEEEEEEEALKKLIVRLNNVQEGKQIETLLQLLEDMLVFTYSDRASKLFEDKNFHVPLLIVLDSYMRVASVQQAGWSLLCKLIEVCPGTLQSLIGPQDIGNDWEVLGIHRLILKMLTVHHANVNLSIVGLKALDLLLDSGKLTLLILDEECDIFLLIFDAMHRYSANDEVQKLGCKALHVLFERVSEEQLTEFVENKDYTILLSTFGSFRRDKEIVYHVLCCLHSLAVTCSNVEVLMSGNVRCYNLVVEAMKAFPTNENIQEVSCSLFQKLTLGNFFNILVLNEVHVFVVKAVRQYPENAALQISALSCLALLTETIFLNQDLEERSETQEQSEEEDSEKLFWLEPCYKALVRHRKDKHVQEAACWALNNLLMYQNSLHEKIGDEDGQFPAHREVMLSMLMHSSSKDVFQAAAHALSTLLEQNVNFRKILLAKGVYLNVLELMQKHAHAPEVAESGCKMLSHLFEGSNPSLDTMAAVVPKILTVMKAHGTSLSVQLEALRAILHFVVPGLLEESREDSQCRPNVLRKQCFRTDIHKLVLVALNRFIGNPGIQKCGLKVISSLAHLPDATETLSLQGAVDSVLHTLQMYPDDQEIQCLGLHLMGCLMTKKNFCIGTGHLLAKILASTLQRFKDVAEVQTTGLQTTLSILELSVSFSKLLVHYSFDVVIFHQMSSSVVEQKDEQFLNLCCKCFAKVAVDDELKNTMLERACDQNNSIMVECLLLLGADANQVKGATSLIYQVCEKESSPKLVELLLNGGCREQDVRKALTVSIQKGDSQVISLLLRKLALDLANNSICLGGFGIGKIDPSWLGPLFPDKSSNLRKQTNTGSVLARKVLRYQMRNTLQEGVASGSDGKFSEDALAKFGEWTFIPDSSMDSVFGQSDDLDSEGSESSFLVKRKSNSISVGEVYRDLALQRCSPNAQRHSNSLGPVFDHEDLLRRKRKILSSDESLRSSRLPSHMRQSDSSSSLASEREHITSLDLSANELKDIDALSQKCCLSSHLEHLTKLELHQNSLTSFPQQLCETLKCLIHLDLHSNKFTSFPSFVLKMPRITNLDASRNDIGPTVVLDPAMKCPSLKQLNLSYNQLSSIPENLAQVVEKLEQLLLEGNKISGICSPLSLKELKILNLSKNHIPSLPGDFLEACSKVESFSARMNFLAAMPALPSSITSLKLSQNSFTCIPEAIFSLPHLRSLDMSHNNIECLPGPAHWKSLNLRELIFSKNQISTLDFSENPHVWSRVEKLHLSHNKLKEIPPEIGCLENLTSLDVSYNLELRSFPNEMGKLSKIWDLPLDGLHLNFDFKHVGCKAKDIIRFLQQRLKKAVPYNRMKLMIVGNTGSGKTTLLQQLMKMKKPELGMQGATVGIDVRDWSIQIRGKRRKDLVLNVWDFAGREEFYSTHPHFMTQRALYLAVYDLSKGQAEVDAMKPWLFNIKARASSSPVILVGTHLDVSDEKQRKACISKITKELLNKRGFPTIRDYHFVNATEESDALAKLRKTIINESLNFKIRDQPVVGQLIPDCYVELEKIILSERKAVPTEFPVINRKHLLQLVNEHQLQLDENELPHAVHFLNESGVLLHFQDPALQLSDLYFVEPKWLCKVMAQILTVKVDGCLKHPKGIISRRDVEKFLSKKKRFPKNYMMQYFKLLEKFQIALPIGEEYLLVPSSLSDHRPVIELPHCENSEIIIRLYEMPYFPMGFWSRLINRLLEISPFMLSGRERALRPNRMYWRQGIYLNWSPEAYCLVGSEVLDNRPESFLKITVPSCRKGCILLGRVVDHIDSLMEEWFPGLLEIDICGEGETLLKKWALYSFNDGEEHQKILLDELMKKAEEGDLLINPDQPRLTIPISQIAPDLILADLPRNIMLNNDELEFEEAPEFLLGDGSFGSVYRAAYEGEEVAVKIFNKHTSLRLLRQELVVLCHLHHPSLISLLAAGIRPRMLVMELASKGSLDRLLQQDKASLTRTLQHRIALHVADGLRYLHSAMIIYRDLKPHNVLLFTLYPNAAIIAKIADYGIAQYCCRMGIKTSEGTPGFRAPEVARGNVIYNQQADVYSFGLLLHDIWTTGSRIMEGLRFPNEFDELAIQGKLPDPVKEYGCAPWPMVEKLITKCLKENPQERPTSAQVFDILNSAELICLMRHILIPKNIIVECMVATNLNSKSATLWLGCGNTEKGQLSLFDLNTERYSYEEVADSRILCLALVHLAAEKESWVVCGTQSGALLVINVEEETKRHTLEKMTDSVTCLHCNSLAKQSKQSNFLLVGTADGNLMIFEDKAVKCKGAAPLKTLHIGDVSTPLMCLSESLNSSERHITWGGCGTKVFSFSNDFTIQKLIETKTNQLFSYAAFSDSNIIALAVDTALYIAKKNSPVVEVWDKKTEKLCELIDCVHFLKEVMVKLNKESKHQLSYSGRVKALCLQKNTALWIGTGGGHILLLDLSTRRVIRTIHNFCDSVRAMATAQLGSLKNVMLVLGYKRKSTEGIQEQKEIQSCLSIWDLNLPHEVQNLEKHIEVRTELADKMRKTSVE
Chain of Receptor-interacting serine/threonine-protein kinase 2 (Homo sapiens) (O43353 whole entry): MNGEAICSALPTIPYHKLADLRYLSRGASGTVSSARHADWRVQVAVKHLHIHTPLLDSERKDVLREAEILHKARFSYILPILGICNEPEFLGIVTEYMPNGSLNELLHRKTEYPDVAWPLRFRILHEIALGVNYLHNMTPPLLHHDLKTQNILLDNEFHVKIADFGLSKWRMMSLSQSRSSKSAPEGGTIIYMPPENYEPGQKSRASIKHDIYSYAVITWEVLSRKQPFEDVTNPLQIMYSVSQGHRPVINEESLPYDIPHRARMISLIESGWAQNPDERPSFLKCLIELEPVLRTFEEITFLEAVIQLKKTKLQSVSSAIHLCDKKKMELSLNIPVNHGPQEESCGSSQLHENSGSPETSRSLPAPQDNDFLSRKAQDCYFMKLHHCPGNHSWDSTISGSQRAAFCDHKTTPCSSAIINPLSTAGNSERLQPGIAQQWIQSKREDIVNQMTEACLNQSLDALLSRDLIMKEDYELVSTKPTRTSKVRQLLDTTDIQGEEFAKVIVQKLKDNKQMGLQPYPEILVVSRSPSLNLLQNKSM
Chain of Angiopoietin-1 receptor (Homo sapiens) (Q02763 whole entry): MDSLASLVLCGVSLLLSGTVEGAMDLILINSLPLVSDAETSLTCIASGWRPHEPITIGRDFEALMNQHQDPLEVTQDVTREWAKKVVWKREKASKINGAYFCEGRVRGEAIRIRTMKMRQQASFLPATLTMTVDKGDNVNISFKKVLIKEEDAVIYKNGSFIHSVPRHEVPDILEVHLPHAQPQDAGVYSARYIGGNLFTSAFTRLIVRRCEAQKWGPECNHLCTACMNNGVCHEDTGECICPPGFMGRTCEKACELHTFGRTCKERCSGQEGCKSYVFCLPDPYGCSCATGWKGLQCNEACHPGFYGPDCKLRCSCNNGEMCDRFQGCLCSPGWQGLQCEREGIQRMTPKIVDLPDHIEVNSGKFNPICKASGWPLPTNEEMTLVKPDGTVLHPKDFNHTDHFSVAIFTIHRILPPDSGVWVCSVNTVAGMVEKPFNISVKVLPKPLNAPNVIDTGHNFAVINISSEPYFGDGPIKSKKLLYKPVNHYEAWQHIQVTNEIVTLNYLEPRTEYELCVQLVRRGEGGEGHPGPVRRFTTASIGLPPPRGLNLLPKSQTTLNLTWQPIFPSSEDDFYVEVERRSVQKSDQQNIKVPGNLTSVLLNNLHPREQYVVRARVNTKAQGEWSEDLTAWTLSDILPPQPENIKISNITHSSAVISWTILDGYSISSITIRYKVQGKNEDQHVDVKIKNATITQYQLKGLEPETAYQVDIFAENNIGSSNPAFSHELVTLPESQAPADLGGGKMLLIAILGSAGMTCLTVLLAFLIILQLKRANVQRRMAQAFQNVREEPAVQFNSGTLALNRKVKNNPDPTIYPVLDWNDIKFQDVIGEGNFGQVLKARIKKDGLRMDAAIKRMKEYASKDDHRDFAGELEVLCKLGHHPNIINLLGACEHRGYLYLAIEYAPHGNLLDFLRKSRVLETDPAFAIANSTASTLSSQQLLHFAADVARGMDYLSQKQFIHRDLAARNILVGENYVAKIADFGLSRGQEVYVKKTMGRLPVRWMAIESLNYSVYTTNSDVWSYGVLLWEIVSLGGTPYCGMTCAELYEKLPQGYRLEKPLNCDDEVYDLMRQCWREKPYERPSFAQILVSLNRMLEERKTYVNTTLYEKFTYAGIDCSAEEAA
Chain of Serine/threonine-protein kinase NLK (Homo sapiens) (Q9UBE8 whole entry): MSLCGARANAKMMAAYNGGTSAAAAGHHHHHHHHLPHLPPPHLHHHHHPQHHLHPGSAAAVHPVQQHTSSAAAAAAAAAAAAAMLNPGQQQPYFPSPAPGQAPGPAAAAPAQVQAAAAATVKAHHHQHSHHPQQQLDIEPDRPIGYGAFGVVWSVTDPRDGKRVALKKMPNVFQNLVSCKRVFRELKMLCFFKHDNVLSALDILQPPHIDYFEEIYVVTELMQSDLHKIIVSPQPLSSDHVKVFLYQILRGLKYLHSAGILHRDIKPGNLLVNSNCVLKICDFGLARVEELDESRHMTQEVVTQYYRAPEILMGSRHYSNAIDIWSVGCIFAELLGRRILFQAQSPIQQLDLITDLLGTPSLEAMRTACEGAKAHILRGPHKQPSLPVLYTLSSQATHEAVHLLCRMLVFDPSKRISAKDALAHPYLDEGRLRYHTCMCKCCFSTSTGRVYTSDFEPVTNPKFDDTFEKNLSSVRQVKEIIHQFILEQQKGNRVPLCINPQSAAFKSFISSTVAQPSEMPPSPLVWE
Chain of Phosphorylase b kinase gamma catalytic chain, skeletal muscle/heart isoform (Homo sapiens) (Q16816 whole entry, looked up, canonical isoform): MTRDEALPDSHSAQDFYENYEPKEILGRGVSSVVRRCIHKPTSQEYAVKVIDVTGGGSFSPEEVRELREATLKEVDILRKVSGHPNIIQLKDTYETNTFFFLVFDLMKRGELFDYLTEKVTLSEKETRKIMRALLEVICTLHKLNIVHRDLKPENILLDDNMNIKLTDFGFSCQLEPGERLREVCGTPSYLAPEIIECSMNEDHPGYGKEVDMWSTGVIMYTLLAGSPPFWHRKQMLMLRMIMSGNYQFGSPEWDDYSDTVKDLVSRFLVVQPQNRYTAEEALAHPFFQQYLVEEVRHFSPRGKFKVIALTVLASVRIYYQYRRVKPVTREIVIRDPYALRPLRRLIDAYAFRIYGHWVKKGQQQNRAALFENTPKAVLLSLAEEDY

Q: What does the source list for O=C(Nc1cccnc1)c1cc(-c2ccnc(F)c2)ccc1OCc1ccccc1?
A: Vdss (Brain): 1.6 L/kg; Activity [1]: 119%; inhibition [2]: Active; Activity [3]: 101%; Activity [4]: 57%; Activity [5]: 80%; Activity [6]: 106%; Activity [7]: 59%; Activity [8]: 116%; Activity [9]: 67%; Activity [10]: 65%; Activity [11]: 53%; Activity [12]: 52%; Activity [13]: 102%; Activity [14]: 61%; Activity [15]: 117%; inhibition [16]: Dose-dependent effect; Activity [17]: 71%; inhibition [18]: Dose-dependent effect; Activity [19]: 61%; Activity [20]: 56%; Activity [21]: 101%; Activity [22]: 63%; Activity [23]: 111%; Activity [24]: 63%; Activity [25]: 80%; Activity [26]: 74%; Activity [27]: 53%; Activity [28]: 109%; Activity [29]: 17%; Activity [30]: 46%
